# Assay results published in ChEMBL document CHEMBL1122650, “Synthesis and central nervous system properties of 2-[(alkoxycarbonyl)amino]-4(5)-phenyl-2-imidazolines” (J Med Chem, 1984).
# Active and inactive are the calls of the source. The calls are words filed in the database; no cut-off is given here.
# Legend:
# Rattus norvegicus [1] = species on record: Rattus norvegicus; assay: Inhibition of the 5-HT [14C]5-HT uptake by rat brain slices In vitro; type: functional
# Summary of the method: (§1)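 Rat cerebral cortex slices, 5 mg tissue per mL Krebs-Henseleit buffer, incubated at 37 °C with [3H]NE or [14C]5-HT; blanks at 4 °C, undosed controls. Stopped after 20 min by filtration; slice radioactivity counted; IC50 from linear regression of uptake inhibition.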
# Mus musculus [2] = assay: Reserpine hypothermia antagonism in mouse administered perorally with 5 mg/kg of reserpine 2 hour prior to test compound administration; type: functional; settings: route oral
# Rattus norvegicus [3] = species on record: Rattus norvegicus; assay: Inhibition of the NE [3H]norepinephrine uptake by rat brain slices In vitro; type: functional
# Mus musculus [4] = species on record: Mus musculus; assay: Evaluated for antagonism of reserpine induced hypothermia; type: functional
# Summary of the method: (§2)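 Male HLa (ICR) BR mice, 18-24 g, in groups of eight; reserpine 5 mg/kg ip given 2 h before oral test compound as aqueous solution. Rectal temperature taken hourly; 1-4-h hypothermia assessed by analysis of variance.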
# Mus musculus [5] = species on record: Mus musculus; assay: Inhibition of radioactive NE [3H]norepinephrine uptake into mouse heart; type: functional
# Summary of the method: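 Mice dosed ip (aqueous solution) before iv [3H]NE; hearts removed 3 h after label, washed, weighed, dissolved in Protosol and counted as dpm per mg tissue. Dose-response from linear regression.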
# [6] = HPLC capacity factor (k'); type: ADME
# [7] = Lethal dose in mouse, in groups of ten; type: toxicity, organism-based; settings: in vivo
# Mus musculus [8] = species on record: Mus musculus; assay: Compound was evaluated for maximal electroshock antagonism (MES) against mice; type: functional
# Summary of the method: (§3)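 Male HLa (ICR) BR mice, groups of eight to ten, dosed ip (aqueous solution) 15 min before transcorneal electroshock (50 mA, 0.2 s). End point: abolition of tonic hind-limb extension; quantal ED50 by Litchfield-Wilcoxon.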
# Mus musculus [9] = species on record: Mus musculus; assay: Mouse behavior activity was determined;S= Stimulant Weak.; type: functional, organism-based
# Rattus norvegicus [10] = species on record: Rattus norvegicus; assay: Inhibition of the 5-HT [14C]5-HT) uptake by rat brain slices In vitro; type: functional; summary of the method: as §1
# Mus musculus [11] = species on record: Mus musculus; assay: Compound was evaluated for maximal electroshock antagonism (MES) against mice; Inactive; type: functional, organism-based; summary of the method: as §3
# Rattus norvegicus [12] = species on record: Rattus norvegicus; assay: Inhibition of the NE [3H]Norepinephrine uptake by rat brain slices In vitro; type: functional
# Mus musculus [13] = species on record: Mus musculus; assay: Righting ability was determined in mice […] rapid rolling (aroused); type: functional
# Summary of the method: (§4)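 Male Simonsen (ICR) fBR mice, 18-24 g, groups of ten, dosed with aqueous compound. Righting ability checked before (unaroused) and after (aroused) rapid rolling in the hand; ED50 by Litchfield-Wilcoxon method.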
# Mus musculus [14] = species on record: Mus musculus; assay: Righting ability was determined in mice before rapid rolling (unaroused); type: functional; summary of the method: as §4
# Mus musculus [15] = species on record: Mus musculus; assay: Mouse behavior activity was determined; Depressant.; type: functional, organism-based
# Summary of the method: (§5)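 Male Simonsen (ICR) fBR mice, 18-24 g, groups of three, given 3, 10, 30, 100, 300 or 1000 mg/kg ip as aqueous solution and observed for behavioral profile; deaths followed up to 7 days.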
# Mus musculus [16] = species on record: Mus musculus; assay: Mouse behavior activity was determined; Stimulant-Depressant Weak; type: functional, organism-based; summary of the method: as §5
# Mus musculus [17] = species on record: Mus musculus; assay: Evaluated for antagonism of reserpine induced hypothermia;I= Inactive; type: functional, organism-based; summary of the method: as §2
# Mus musculus [18] = species on record: Mus musculus; assay: Mouse behavior activity was determined; Depressant-Stimulant; type: functional, organism-based; summary of the method: as §5
# Mus musculus [19] = species on record: Mus musculus; assay: Compound was evaluated for antagonism of reserpine induced hypothermia; I = inactive; type: functional, organism-based; summary of the method: as §2
# Mus musculus [20] = species on record: Mus musculus; assay: Compound was evaluated for maximal electroshock antagonism (MES) against mice (values in parentheses indicates 95% confidence limits); type: functional
# Summary of the method: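 Male HLa (ICR) BR mice, groups of eight to ten, given compound ip as aqueous solution 15 min before transcorneal electroshock (50 mA, 0.2 s). End point was abolition of tonic hind-limb extension; quantal ED50 derived by Litchfield-Wilcoxon.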
# Mus musculus [21] = species on record: Mus musculus; assay: Mouse behavior activity was determined; ST= Stimulant, D = Depressant; type: functional, organism-based; summary of the method: as §5
# [22] = Compound was evaluated for lethal dose in mouse in groups of ten (values in parentheses indicates 95% confidence limits); type: toxicity, organism-based; settings: in vivo
# Mus musculus [23] = assay: Compound was evaluated in vivo for reserpine hypothermia after oral administration in mouse. Minimum active dose was reported,; type: functional; summary of the method: as §2
structure (smiles),measurement,setting,value
CN1CC(c2ccccc2Cl)N=C1N (stereo not given),IC50,Rattus norvegicus [1],30 µM
same,Reserpine hypothermia,Mus musculus [2],0.15 mg/kg
same,IC50,Rattus norvegicus [3],0.5 µM
same,HYPO,Mus musculus [4],<0.5 mg/kg
same,ED50,Mus musculus [5],18.3 mg/kg
COC(=O)NC1=NC(c2ccc(Cl)cc2)CN1 (stereo not given),Log k',[6],0.31
same,LD50,[7],500 mg/kg
same,ED50,Mus musculus [8],~200 mg/kg
same,Mouse behavior activity,Mus musculus [9],Stimulant weak
NC1=NC(c2c(Cl)cccc2Cl)CN1 (stereo not given),IC50,Rattus norvegicus [10],7.8 µM
same,LD50,[7],70 mg/kg
same,ED50,Mus musculus [11],inactive
same,Reserpine hypothermia,Mus musculus [2],0.15 mg/kg
same,IC50,Rattus norvegicus [12],0.1 µM
same,HYPO,Mus musculus [4],<0.5 mg/kg
same,ED50,Mus musculus [5],6.5 mg/kg
COC(=O)NC1=NC(c2ccccc2Cl)CN1C (stereo not given),Log k',[6],0.51
same,LD50,[7],238 mg/kg
same,ED50,Mus musculus [8],28 mg/kg
same,Loss of righting reflex,Mus musculus [13],92 mg/kg
same,Loss of righting reflex,Mus musculus [14],49 mg/kg
same,Mouse behavior activity,Mus musculus [15],Depressant
CCOC(=O)NC1=NC(c2ccc(O)cc2)CN1C(C)C (stereo not given),Log k',[6],0.7
same,LD50,[7],200 mg/kg
same,ED50,Mus musculus [11],inactive
same,Mouse behavior activity,Mus musculus [16],Stimulant-Depressant Weak
same,HYPO,Mus musculus [17],inactive
CC(C)OC(=O)NC1=NC(c2ccccc2Cl)CN1C (stereo not given),Log k',[6],1.08
same,Mouse behavior activity,Mus musculus [18],Depressant-Stimulant
same,LD50,[7],700 mg/kg
same,ED50,Mus musculus [8],35 mg/kg
same,Loss of righting reflex,Mus musculus [13],67 mg/kg
same,Loss of righting reflex,Mus musculus [14],46 mg/kg
O=C1NC(=O)C(c2ccccc2)(c2ccccc2)N1 [PHENYTOIN],HYPO,Mus musculus [19],inactive
same,ED50,Mus musculus [20],6 mg/kg
same,Mouse behavior activity,Mus musculus [21],Stimulant
same,LD50,[22],700 mg/kg
COC(=O)NC1=NC(c2cccc(Cl)c2Cl)CN1C (stereo not given),Log k',[6],0.91
same,ED50,Mus musculus [23],23 mg/kg
same,ED50,Mus musculus [8],30 mg/kg
